Experimental findings from ChEMBL document CHEMBL4325933, “Potent, Selective, and Cell-Penetrating Inhibitors of Kallikrein-Related Peptidase 4 Based on the Cyclic Peptide MCoTI-II” (ACS Med Chem Lett, 2018) are described below.

Usually Ki stands for the dissociation constant of the complex between target and ligand, obtained from inhibition or displacement. A higher Ki goes with weaker binding.

One data set concerns the target Kallikrein-4 (Homo sapiens, UniProt Q9Y5K2). The data set can be described thus: Inhibition of KLK4 (unknown origin) expressed in sf9 cells using Ac-FVQR-pNA as substrate preincubated for 30 mins followed by substrate addition and measured for 7 mins by spectrophotometric method.
A short description of data set [1]: Drug uptake in human HeLa cells at 4 uM using Alexa Fluor 488 conjugated test compound after 1 hr by trypan blue dye based flow cytometry relative to HIV-Tat. In kind it is ADME, cell-based. Summed up:
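HeLa cells given Alexa Fluor 488-conjugated peptides (4 μM). Mean fluorescence measured by flow cytometry before and after trypan blue quenching of extracellular signal. Values normalized to the HIV-TAT positive control (post-trypan blue). Three independent experiments, SD; one-way ANOVA with Tukey's post hoc test.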
(Flow cytometry measures light scatter and fluorescence of single cells or particles in a stream.)

Data set [2] can be described thus: Stability in human serum at 200 uM up to 24 hrs by RP-HPLC analysis. In kind it is ADME, cell-free. Put shortly: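 Peptides incubated in human serum for up to 24 h. At each time point, the area of the peptide peak on analytical HPLC is expressed as a percentage of the peptide peak in PBS at 0 h. Three independent experiments, SD.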
A further data set concerns the target Prothrombin (Homo sapiens, UniProt P00734). The data set can be described thus: Inhibition of thrombin (unknown origin) using Bz-FVR-pNA as substrate preincubated for 30 mins followed by substrate addition and measured for 7 mins by spectrophotometric method.
A further data set addresses Trypsin (Homo sapiens, UniProt P07477+P07478+P35030). The data set is described as follows: Inhibition of trypsin (unknown origin) using Bz-FVR-pNA as substrate preincubated for 30 mins followed by substrate addition and measured for 7 mins by spectrophotometric method. The format is protein assay.
A further data set deals with T1, Kallikrein-5 (Homo sapiens, UniProt Q9Y337).
T1 sequence (Q9Y337 whole entry): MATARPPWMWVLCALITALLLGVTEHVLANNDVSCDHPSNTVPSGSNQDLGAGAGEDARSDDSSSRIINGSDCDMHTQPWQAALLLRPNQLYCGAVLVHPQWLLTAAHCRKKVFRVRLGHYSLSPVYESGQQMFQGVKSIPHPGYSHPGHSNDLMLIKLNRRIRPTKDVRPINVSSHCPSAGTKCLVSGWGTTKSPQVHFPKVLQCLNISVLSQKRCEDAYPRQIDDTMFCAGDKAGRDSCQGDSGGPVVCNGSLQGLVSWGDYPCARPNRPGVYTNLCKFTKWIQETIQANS
The data set can be described thus: Inhibition of KLK5 (unknown origin) expressed in Pichia pastoris strain X-33 using Ac-YRSR-pNA as substrate preincubated for 30 mins followed by substrate addition and measured for 7 mins by spectrophotometric method.

A further data set addresses Plasminogen (Homo sapiens, UniProt P00747). The data set can be described thus: Inhibition of plasmin (unknown origin) using Ac-RM(O2)YR-pNA as substrate preincubated for 30 mins followed by substrate addition and measured for 7 mins by spectrophotometric method.
In a further data set the test system is HeLa. The data set can be described thus: Cytotoxicity against human HeLa cells up to 64 uM after 2 hrs by resazurin dye based assay. The format is cell-based. Put shortly: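 HeLa cells exposed to peptides for 2 h, concentrations up to 64 μM. Resazurin then added for 18 h at 37 °C. Resorufin absorbance read at 540 and 620 nm, and viability % expressed as the A620/A540 ratio. Three independent experiments, standard deviation.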
On the technique in general: The colour change of resazurin is a common sign of viable cells or microbes.

The target of another data set is Kallikrein-7 (Homo sapiens, UniProt P49862). The data set is described as follows: Inhibition of KLK7 (unknown origin) expressed in Pichia pastoris strain X-33 using KHLY-pNA as substrate preincubated for 30 mins followed by substrate addition and measured for 7 mins by spectrophotometric method.
The target of a further data set is T2, Coagulation factor XII (Homo sapiens, UniProt P00748).
T2 sequence (P00748 whole entry): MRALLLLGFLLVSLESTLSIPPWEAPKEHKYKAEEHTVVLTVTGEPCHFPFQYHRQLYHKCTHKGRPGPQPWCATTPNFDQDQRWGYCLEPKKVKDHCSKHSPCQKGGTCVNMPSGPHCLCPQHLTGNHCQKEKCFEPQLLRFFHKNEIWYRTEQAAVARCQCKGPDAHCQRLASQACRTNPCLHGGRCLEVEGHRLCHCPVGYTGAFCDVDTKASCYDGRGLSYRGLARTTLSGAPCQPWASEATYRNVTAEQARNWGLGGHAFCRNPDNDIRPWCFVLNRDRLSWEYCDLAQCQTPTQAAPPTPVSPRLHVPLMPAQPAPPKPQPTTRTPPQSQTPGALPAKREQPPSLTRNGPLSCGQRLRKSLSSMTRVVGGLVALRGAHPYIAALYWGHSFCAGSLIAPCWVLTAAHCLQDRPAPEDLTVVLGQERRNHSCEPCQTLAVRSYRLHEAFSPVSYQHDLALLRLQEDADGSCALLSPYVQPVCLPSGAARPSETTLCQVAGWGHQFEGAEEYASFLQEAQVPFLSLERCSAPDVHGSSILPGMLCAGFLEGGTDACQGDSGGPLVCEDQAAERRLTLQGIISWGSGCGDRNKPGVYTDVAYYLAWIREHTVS
The data set can be described thus: Inhibition of factor 12a (unknown origin) using Ac-QRFR-pNA as substrate preincubated for 30 mins followed by substrate addition and measured for 7 mins by spectrophotometric method.

Another data set deals with Plasma kallikrein (Homo sapiens, UniProt P03952). The data set can be described thus: Inhibition of plasma kallikrein (unknown origin) using Ac-NLTR-pNA as substrate preincubated for 30 mins followed by substrate addition and measured for 7 mins by spectrophotometric method.
The next data set concerns the target Coagulation factor X (Homo sapiens, UniProt P00742). The data set can be described thus: Inhibition of factor 10a (unknown origin) using Ac-QRSR-pNA as substrate preincubated for 30 mins followed by substrate addition and measured for 7 mins by spectrophotometric method.
In another data set the target is T3, Kallikrein-14 (Homo sapiens, UniProt Q9P0G3).
T3 sequence (Q9P0G3 whole entry): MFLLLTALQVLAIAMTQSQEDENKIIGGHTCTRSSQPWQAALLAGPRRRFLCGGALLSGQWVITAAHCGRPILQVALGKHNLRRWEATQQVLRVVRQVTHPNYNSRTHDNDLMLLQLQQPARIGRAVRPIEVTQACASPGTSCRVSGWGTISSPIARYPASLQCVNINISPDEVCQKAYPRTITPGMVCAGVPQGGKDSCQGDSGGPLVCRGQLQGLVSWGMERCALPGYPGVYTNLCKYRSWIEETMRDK
The data set can be described thus: Inhibition of KLK14 (unknown origin) expressed in sf9 cells using Ac-YANR-pNA as substrate preincubated for 30 mins followed by substrate addition and measured for 7 mins by spectrophotometric method.

Positions of bridges follow the written chain, without caps; N, C: chain ends. Residues, ends and D or L forms follow the SMILES beside them.

Chain of Kallikrein-4 (Q9Y5K2 whole entry): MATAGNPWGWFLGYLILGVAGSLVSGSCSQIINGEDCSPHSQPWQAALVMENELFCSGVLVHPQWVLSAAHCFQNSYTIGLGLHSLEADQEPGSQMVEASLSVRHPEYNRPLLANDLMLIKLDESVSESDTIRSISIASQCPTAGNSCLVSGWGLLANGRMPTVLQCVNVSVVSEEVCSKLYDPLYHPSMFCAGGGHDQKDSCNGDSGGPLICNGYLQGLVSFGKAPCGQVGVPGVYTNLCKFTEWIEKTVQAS
Chain of Kallikrein-7 (P49862 whole entry): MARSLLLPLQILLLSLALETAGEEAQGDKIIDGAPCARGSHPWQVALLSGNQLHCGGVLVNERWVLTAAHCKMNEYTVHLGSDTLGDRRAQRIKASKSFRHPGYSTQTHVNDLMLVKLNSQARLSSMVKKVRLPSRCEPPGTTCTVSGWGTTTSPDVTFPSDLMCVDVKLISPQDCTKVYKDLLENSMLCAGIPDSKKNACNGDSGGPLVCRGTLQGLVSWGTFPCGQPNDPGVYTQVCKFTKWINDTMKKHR
Chain of Plasma kallikrein (P03952 20-390 limits assumed): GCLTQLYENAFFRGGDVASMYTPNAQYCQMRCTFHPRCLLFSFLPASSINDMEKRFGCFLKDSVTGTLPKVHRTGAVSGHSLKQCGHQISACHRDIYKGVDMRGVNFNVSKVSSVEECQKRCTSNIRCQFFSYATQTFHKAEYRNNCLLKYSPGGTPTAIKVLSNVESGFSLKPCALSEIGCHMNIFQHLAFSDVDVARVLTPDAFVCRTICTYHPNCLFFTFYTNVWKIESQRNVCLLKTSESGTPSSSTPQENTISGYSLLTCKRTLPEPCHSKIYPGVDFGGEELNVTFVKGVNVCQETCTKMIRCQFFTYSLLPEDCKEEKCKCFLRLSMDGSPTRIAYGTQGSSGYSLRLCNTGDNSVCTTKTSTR
Chain of Plasma kallikrein (P03952 391-638 limits assumed): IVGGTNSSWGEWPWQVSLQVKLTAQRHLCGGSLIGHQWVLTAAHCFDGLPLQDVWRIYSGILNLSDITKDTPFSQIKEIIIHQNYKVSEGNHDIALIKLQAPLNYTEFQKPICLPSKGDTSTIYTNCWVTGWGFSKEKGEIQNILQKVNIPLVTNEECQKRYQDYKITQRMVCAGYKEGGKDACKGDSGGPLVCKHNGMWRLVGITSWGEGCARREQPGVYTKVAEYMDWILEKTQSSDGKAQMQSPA
Chain of Coagulation factor X (P00742 41-179 limits assumed): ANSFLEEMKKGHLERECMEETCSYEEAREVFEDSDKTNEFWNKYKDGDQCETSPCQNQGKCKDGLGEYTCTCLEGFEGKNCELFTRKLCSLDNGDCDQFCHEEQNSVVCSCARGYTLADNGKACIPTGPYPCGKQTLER
Chain of Coagulation factor X (P00742 235-488 limits assumed): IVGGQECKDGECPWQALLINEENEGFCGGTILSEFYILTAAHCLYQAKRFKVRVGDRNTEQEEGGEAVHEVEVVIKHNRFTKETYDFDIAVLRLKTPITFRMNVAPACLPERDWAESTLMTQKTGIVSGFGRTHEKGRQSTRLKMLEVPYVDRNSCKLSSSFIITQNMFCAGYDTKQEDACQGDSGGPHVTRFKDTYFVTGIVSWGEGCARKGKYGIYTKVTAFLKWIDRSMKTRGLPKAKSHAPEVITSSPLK
Chain of Plasminogen (P00747 97-580 limits assumed): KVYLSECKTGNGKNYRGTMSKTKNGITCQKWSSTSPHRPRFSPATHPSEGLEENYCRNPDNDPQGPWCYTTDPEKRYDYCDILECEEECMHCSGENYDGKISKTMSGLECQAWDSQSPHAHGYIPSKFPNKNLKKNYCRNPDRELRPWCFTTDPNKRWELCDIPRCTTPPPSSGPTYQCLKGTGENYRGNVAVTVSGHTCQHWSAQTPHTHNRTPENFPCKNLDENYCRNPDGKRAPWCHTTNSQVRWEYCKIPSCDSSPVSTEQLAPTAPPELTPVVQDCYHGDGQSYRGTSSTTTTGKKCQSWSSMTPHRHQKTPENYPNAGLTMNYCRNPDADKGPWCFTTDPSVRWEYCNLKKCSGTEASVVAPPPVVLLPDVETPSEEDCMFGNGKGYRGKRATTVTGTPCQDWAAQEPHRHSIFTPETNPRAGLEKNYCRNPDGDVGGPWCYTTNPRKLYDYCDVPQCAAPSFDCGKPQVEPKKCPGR
Chain of Plasminogen (P00747 581-810 limits assumed): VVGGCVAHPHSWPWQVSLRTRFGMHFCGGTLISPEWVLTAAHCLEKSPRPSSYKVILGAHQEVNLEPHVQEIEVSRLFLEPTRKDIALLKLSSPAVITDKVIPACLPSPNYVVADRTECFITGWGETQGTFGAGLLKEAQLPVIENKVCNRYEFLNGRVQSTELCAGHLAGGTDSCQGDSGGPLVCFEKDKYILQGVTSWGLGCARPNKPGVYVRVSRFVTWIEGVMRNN

`CC[C@H](C)[C@@H]1NC(=O)[C@@H]2CSSC[C@@H]3NC(=O)[C@H](C(C)C)NC(=O)CNC(=O)CNC(=O)[C@H](CC(=O)O)NC(=O)[C@H](CO)NC(=O)CNC(=O)[C@H](CO)NC(=O)CNC(=O)[C@@H]4CSSC[C@H](NC(=O)[C@H](CC(=O)O)NC(=O)[C@H](CO)NC(=O)[C@H](CC(=O)O)NC(=O)[C@H](CCCNC(=N)N)NC(=O)[C@H](CCCNC(=N)N)NC(=O)[C@H](CSSC[C@H](NC1=O)C(=O)N[C@@H](CCCNC(=N)N)C(=O)NCC(=O)N[C@@H](CC(N)=O)C(=O)NCC(=O)N[C@@H](Cc1ccc(O)cc1)C(=O)N4)NC(=O)[C@H](CCCCN)NC(=O)[C@H](CCCCN)NC(=O)[C@H](CC(C)C)NC(=O)[C@H]([C@@H](C)CC)NC(=O)[C@H](CCCNC(=N)N)NC(=O)[C@@H]1CCCN1C3=O)C(=O)N1CCC[C@H]1C(=O)NCC(=O)N[C@@H](C)C(=O)N2` registered a Ki on Kallikrein-4 of 0.3 nM. For the same compound, in data set [1], the Drug uptake result is recorded as “Not Active”.
As for `CC[C@H](C)[C@@H]1NC(=O)[C@@H]2CSSC[C@@H]3NC(=O)[C@H](Cc4ccccc4)NC(=O)CNC(=O)CNC(=O)[C@H](CC(=O)O)NC(=O)[C@H](CO)NC(=O)CNC(=O)[C@H](CO)NC(=O)CNC(=O)[C@@H]4CSSC[C@H](NC(=O)[C@H](CC(=O)O)NC(=O)[C@H](CO)NC(=O)[C@H](CC(=O)O)NC(=O)[C@H](CCC(N)=O)NC(=O)[C@H](CCC(N)=O)NC(=O)[C@H](CSSC[C@H](NC1=O)C(=O)N[C@@H](CCCCN)C(=O)NCC(=O)N[C@@H](CC(N)=O)C(=O)NCC(=O)N[C@@H](Cc1ccc(O)cc1)C(=O)N4)NC(=O)[C@H](CCC(N)=O)NC(=O)[C@H](CCC(N)=O)NC(=O)[C@H](CC(C)C)NC(=O)[C@H]([C@@H](C)CC)NC(=O)[C@H](CCCNC(=N)N)NC(=O)[C@H](CCC(N)=O)NC3=O)C(=O)N1CCC[C@H]1C(=O)NCC(=O)N[C@@H](C)C(=O)N2` (cyclo(ACICKGNGYCGSGSDGGFCQRILQQCQQDSDCPG); disulfide 2-19, 4-26, 10-32), the Stability result in data set [2] is listed as “Stable”. Further, the Ki is above 10000 nM on Prothrombin; 6.9 nM at Trypsin; above 10000 nM at Kallikrein-5; 0.44 nM on Kallikrein-4; above 10000 nM at Plasminogen; above 10000 nM at Kallikrein-7. The Ki on Coagulation factor XII was above 10000 nM; at Plasma kallikrein it was above 10000 nM; on Coagulation factor X, 520 nM; on Kallikrein-14, above 10000 nM. The Activity entry with HeLa was “Non-Toxic”. Moreover, the Drug uptake entry in data set [1] is on record as “Not Active”.
As for `CC[C@H](C)[C@@H]1NC(=O)[C@@H]2CSSC[C@@H]3NC(=O)[C@H](Cc4ccccc4)NC(=O)CNC(=O)CNC(=O)[C@H](CC(=O)O)NC(=O)[C@H](CO)NC(=O)CNC(=O)[C@H](CO)NC(=O)CNC(=O)[C@@H]4CSSC[C@H](NC(=O)[C@H](CC(=O)O)NC(=O)[C@H](CO)NC(=O)[C@H](CC(=O)O)NC(=O)[C@H](CCCNC(=N)N)NC(=O)[C@H](CCCNC(=N)N)NC(=O)[C@H](CSSC[C@H](NC1=O)C(=O)N[C@@H](CCCNC(=N)N)C(=O)NCC(=O)N[C@@H](CC(N)=O)C(=O)NCC(=O)N[C@@H](Cc1ccc(O)cc1)C(=O)N4)NC(=O)[C@H](CCCCN)NC(=O)[C@H](CCCCN)NC(=O)[C@H](CC(C)C)NC(=O)[C@H]([C@@H](C)CC)NC(=O)[C@H](CCCCN)NC(=O)[C@@H]1CCCN1C3=O)C(=O)N1CCC[C@H]1C(=O)NCC(=O)N[C@@H](C)C(=O)N2`, the Ki on Kallikrein-4 was 1.3 nM.
Compound `CC[C@H](C)[C@@H]1NC(=O)[C@@H]2CSSC[C@@H]3NC(=O)[C@H](C(C)C)NC(=O)CNC(=O)CNC(=O)[C@H](CC(=O)O)NC(=O)[C@H](CO)NC(=O)CNC(=O)[C@H](CO)NC(=O)CNC(=O)[C@@H]4CSSC[C@H](NC(=O)[C@H](CC(=O)O)NC(=O)[C@H](CO)NC(=O)[C@H](CC(=O)O)NC(=O)[C@H](CCC(N)=O)NC(=O)[C@H](CCC(N)=O)NC(=O)[C@H](CSSC[C@H](NC1=O)C(=O)N[C@@H](CCCCN)C(=O)NCC(=O)N[C@@H](CC(N)=O)C(=O)NCC(=O)N[C@@H](Cc1ccc(O)cc1)C(=O)N4)NC(=O)[C@H](CCC(N)=O)NC(=O)[C@H](CCC(N)=O)NC(=O)[C@H](CC(C)C)NC(=O)[C@H]([C@@H](C)CC)NC(=O)[C@H](CCCNC(=N)N)NC(=O)[C@@H]1CCCN1C3=O)C(=O)N1CCC[C@H]1C(=O)NCC(=O)N[C@@H](C)C(=O)N2` (cyclo(ACICKGNGYCGSGSDGGVCPRILQQCQQDSDCPG); disulfide 2-19, 4-26, 10-32) yielded a Ki on Kallikrein-4 of 1.8 nM. Moreover, the Activity entry in the data set with HeLa is given as “Non-Toxic”. In data set [1], the Drug uptake entry is “Not Active”.
The compound `CC[C@H](C)[C@@H]1NC(=O)[C@@H]2CSSC[C@@H]3NC(=O)[C@H](C(C)C)NC(=O)CNC(=O)CNC(=O)[C@H](CC(=O)O)NC(=O)[C@H](CO)NC(=O)CNC(=O)[C@H](CO)NC(=O)CNC(=O)[C@@H]4CSSC[C@H](NC(=O)[C@H](CC(=O)O)NC(=O)[C@H](CO)NC(=O)[C@H](CC(=O)O)NC(=O)[C@H](CCCNC(=N)N)NC(=O)[C@H](CCCNC(=N)N)NC(=O)[C@H](CSSC[C@H](NC1=O)C(=O)N[C@@H](CCCNC(=N)N)C(=O)NCC(=O)N[C@@H](CC(N)=O)C(=O)NCC(=O)N[C@@H](Cc1ccc(O)cc1)C(=O)N4)NC(=O)[C@H](CCCCN)NC(=O)[C@H](CCCCN)NC(=O)[C@H](CC(C)C)NC(=O)[C@H]([C@@H](C)CC)NC(=O)[C@H](CCCCN)NC(=O)[C@H](CCC(N)=O)NC3=O)C(=O)N1CCC[C@H]1C(=O)NCC(=O)N[C@@H](C)C(=O)N2` registered a Ki at Kallikrein-4 of 0.13 nM.
